“And” between values parts separate entries of the source, which are not always exact repeats. Equal entries are not always repeated.
How the values were obtained:
Tumor Cell line [1] = assay: The compound was evaluated in vitro for the log10 molecular concentration that caused 50 % of 60 human tumor cell line kills; type: ADME, cell-based
In short: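 Human tumor cell lines (leukemia, non-small-cell lung, ovarian, renal) were preincubated 24 h. Platinum complexes were then added as five 10-fold dilutions, 0.01–100 μM, for 48 h, followed by in situ fixation and staining, with solubilized stain read spectrophotometrically. Log LC50 (50% cell kill) was averaged across cell lines within one experiment.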

Tumor Cell line [2] = assay: Evaluated in vitro for the log10 molecular concentration that caused 50 % inhibition of tumor growth of 60 human tumor cell lines; type: functional, cell-based
In short: (§1)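 Cells preincubated 24 h, then exposed to the agent at five 10-fold dilutions (0.01–100 μM for the platinum complexes) for 48 h. Cells fixed in situ and stained; solubilized stain read spectrophotometrically. Panel of leukemia, non-small-cell lung, ovarian and renal lines. Log GI50 or TGI taken per cell line in one experiment, then averaged across lines.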

Tumor Cell line [3] = assay: Evaluated in vitro for the log10 molecular concentration that caused […] tumor growth of 60 human tumor cell lines.; type: functional, cell-based; in short: as §1
Mus musculus [4] = assay: The compound was evaluated for the mean body weight change (BWC) in mice infected with cisplatin resistant L1210 Leukemia (dose 20 mg/kg, ip),day 1; type: functional, organism-based; set-up: dose 20 mg/kg
In short: (§2)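 CD2F1 mice, 6 or 10 per dose group (20 or 30 controls), were implanted ip on day 0 with 10⁵ L1210/0 (parent) or L1210/cisplatin (resistant) leukemia cells. Complexes were given ip in saline plus Tween 80 on days 1, 5 and 9. Read-out was mean body weight change per group, day 5 minus day 1. Sensitive and resistant arms ran simultaneously from the same preparations.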

Mus musculus [5] = assay: The compound was evaluated for the mean body weight change (BWC) in mice infected with cisplatin resistant L1210 Leukemia (dose 30 mg/kg, ip),day 1; type: functional, organism-based; set-up: dose 30 mg/kg; in short: as §2
Mus musculus [6] = assay: The compound was evaluated for the mean body weight change (BWC) in mice infected with cisplatin resistant L1210 Leukemia (dose 5 mg/kg, ip),day 1; type: functional, organism-based; set-up: dose 5 mg/kg; in short: as §2
Mus musculus [7] = assay: The compound was evaluated for the mean body weight change (BWC) in mice infected with cisplatin sensitive L1210 Leukemia (dose 10 mg/kg, ip),day 5; type: functional, organism-based; set-up: dose 10 mg/kg
In short: (§3)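 CD2F1 mice implanted ip on day 0 with 10^5 L1210/0 (parent) leukemia cells, in groups of 6 or 10 (20 or 30 controls). Complexes given ip in saline plus Tween 80 on days 1, 5 and 9. BWC is the group mean weight change, day 5 minus day 1. MST is median survival and %ILS is calculated from MST, both from dying mice only, excluding day 30 survivors.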

Mus musculus [8] = assay: The compound was evaluated for the mean body weight change (BWC) in mice infected with cisplatin sensitive L1210 Leukemia (dose 10 mg/kg, ip),day 9; type: functional, organism-based; set-up: dose 10 mg/kg; in short: as §3
Mus musculus [9] = assay: The compound was evaluated for the mean body weight change (BWC) in mice infected with cisplatin sensitive L1210 Leukemia (dose 15 mg/kg, ip),day 1; type: functional, organism-based; set-up: dose 15 mg/kg; in short: as §3
Mus musculus [10] = assay: The compound was evaluated for the mean body weight change (BWC) in mice infected with cisplatin sensitive L1210 Leukemia (dose 20 mg/kg, ip),day 1; type: functional, organism-based; set-up: dose 20 mg/kg; in short: as §2
Mus musculus [11] = assay: The compound was evaluated for the mean body weight change (BWC) in mice infected with cisplatin sensitive L1210 Leukemia (dose 20 mg/kg, ip),day 5; type: functional, organism-based; set-up: dose 20 mg/kg; in short: as §3
Mus musculus [12] = assay: The compound was evaluated for the mean body weight change (BWC) in mice infected with cisplatin sensitive L1210 Leukemia (dose 20 mg/kg, ip),day 9; type: functional, organism-based; set-up: dose 20 mg/kg; in short: as §3
Mus musculus [13] = assay: The compound was evaluated for the mean body weight change (BWC) in mice infected with cisplatin sensitive L1210 Leukemia (dose 30 mg/kg, ip),day 1; type: functional, organism-based; set-up: dose 30 mg/kg; in short: as §3
Mus musculus [14] = assay: The compound was evaluated for the mean body weight change (BWC) in mice infected with cisplatin sensitive L1210 Leukemia (dose 40 mg/kg, ip),day 1; type: functional, organism-based; set-up: dose 40 mg/kg; in short: as §3
Mus musculus [15] = assay: The compound was evaluated for the mean body weight change (BWC) in mice infected with cisplatin sensitive L1210 Leukemia (dose 40 mg/kg, ip),day 5; type: functional, organism-based; set-up: dose 40 mg/kg; in short: as §3
Mus musculus [16] = assay: The compound was evaluated for the mean body weight change (BWC) in mice infected with cisplatin sensitive L1210 Leukemia (dose 5 mg/kg, ip),day 1; type: functional, organism-based; set-up: dose 5 mg/kg; in short: as §3
Mus musculus [17] = assay: The compound was evaluated for the mean body weight change (BWC) in mice infected with cisplatin sensitive L1210 Leukemia (dose 80 mg/kg, ip),day 5; type: functional, organism-based; set-up: dose 80 mg/kg; in short: as §3
Mus musculus [18] = assay: The compound was evaluated for the mean body weight change (BWC) in mice infected with cisplatin sensitive L1210 Leukemia (dose 80 mg/kg, ip),day 9; type: functional, organism-based; set-up: dose 80 mg/kg; in short: as §3
Mus musculus [19] = assay: The compound was evaluated for the mean body weight change (BWC) in mice infected with cisplatin resistant L1210 Leukemia (dose 15 mg/kg, ip),day 1; type: functional, organism-based; set-up: dose 15 mg/kg; in short: as §2
Mus musculus [20] = species: Mus musculus; assay: The compound was evaluated for the percentage increase in life span (ILS) based on dying mice only (excludes day 10 survivors) for following doses against L1210 Leukemia cell line, day5; type: functional, organism-based
Mus musculus [21] = species: Mus musculus; assay: The compound was evaluated for the percentage increase in life span (ILS) based on dying mice only (excludes day 15 survivors) for following doses against L1210 Leukemia cell line, day1; type: functional, organism-based
Mus musculus [22] = species: Mus musculus; assay: The compound was evaluated for the percentage increase in life span (ILS) based on dying mice only (excludes day 20 survivors) for following doses against L1210 Leukemia cell line, day1; type: functional, organism-based
Mus musculus [23] = species: Mus musculus; assay: The compound was evaluated for the percentage increase in life span (ILS) based on dying mice only (excludes day 20 survivors) for following doses against L1210 Leukemia cell line, day5; type: functional, organism-based
Mus musculus [24] = species: Mus musculus; assay: The compound was evaluated for the percentage increase in life span (ILS) based on dying mice only (excludes day 40 survivors) for following doses against L1210 Leukemia cell line, day5; type: functional, organism-based
Mus musculus [25] = species: Mus musculus; assay: The compound was evaluated for the percentage increase in life span (ILS) based on dying mice only (excludes day 40 survivors) for following doses against L1210 Leukemia cell line, day9; type: functional, organism-based
Mus musculus [26] = species: Mus musculus; assay: The compound was evaluated for the percentage increase in life span (ILS) based on dying mice only (excludes day survivors) for following doses against L1210 Leukemia cell line, day1; type: functional, organism-based; in short: as §3
Mus musculus [27] = assay: The compound was evaluated for the median survival time (MST) in mice infected with cisplatin sensitive L1210 Leukemia (dose 80 mg/kg, ip), day 5; type: functional, organism-based; set-up: dose 80 mg/kg; in short: as §3
Mus musculus [28] = assay: The compound was evaluated for the median survival time (MST) in mice infected with cisplatin sensitive L1210 Leukemia (dose 80 mg/kg, ip), day 9; type: functional, organism-based; set-up: dose 80 mg/kg; in short: as §3
Mus musculus [29] = assay: The compound was evaluated for the median survival time (MST) in mice infected with cisplatin sensitive L1210 Leukemia (dose 20 mg/kg, ip), day 1; type: functional, organism-based; set-up: dose 20 mg/kg; in short: as §3
Mus musculus [30] = assay: The compound was evaluated for the median survival time (MST) in mice infected with cisplatin sensitive L1210 Leukemia (dose 20 mg/kg, ip), day 5; type: functional, organism-based; set-up: dose 20 mg/kg; in short: as §3
Mus musculus [31] = assay: The compound was evaluated for the median survival time (MST) in mice infected with cisplatin sensitive L1210 Leukemia (dose 20 mg/kg, ip), day 9; type: functional, organism-based; set-up: dose 20 mg/kg; in short: as §3
Mus musculus [32] = assay: The compound was evaluated for the median survival time (MST) in mice infected with cisplatin sensitive L1210 Leukemia (dose 5 mg/kg, ip), day 1; type: functional, organism-based; set-up: dose 5 mg/kg; in short: as §3
Mus musculus [33] = assay: The compound was evaluated for the median survival time (MST) in mice infected with cisplatin resistant L1210 Leukemia (dose 5 mg/kg, ip), day 1; type: functional, organism-based; set-up: dose 5 mg/kg
In short: (§4)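 On day 0, 10⁵ parent or cisplatin-resistant L1210 cells were implanted ip into CD2F1 mice, 6 or 10 per dose group (20 or 30 controls). Dosing was ip on days 1, 5 and 9 in saline plus Tween 80. Median survival time was taken from dying mice only, excluding day-30 survivors. Both sublines were tested concurrently.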

Mus musculus [34] = assay: The compound was evaluated for the median survival time (MST) in mice infected with cisplatin sensitive L1210 Leukemia (dose 10 mg/kg, ip), day 1; type: functional, organism-based; set-up: dose 10 mg/kg; in short: as §3
Mus musculus [35] = assay: The compound was evaluated for the median survival time (MST) in mice infected with cisplatin sensitive L1210 Leukemia (dose 10 mg/kg, ip), day 5; type: functional, organism-based; set-up: dose 10 mg/kg; in short: as §3
Mus musculus [36] = assay: The compound was evaluated for the median survival time (MST) in mice infected with cisplatin sensitive L1210 Leukemia (dose 10 mg/kg, ip), day 9; type: functional, organism-based; set-up: dose 10 mg/kg; in short: as §3
Mus musculus [37] = assay: The compound was evaluated for the median survival time (MST) in mice infected with cisplatin sensitive L1210 Leukemia (dose 15 mg/kg, ip), day 1; type: functional, organism-based; set-up: dose 15 mg/kg; in short: as §3
Mus musculus [38] = assay: The compound was evaluated for the median survival time (MST) in mice infected with cisplatin sensitive L1210 Leukemia (dose 30 mg/kg, ip), day 1; type: functional, organism-based; set-up: dose 30 mg/kg; in short: as §3
Mus musculus [39] = assay: The compound was evaluated for the median survival time (MST) in mice infected with cisplatin sensitive L1210 Leukemia (dose 40 mg/kg, ip), day 5; type: functional, organism-based; set-up: dose 40 mg/kg; in short: as §3
Mus musculus [40] = assay: The compound was evaluated for the median survival time (MST) in mice infected with cisplatin sensitive L1210 Leukemia (dose 40 mg/kg, ip), day 9; type: functional, organism-based; set-up: dose 40 mg/kg; in short: as §3
Mus musculus [41] = assay: The compound was evaluated for the median survival time (MST) in mice infected with cisplatin resistant L1210 Leukemia (dose 30 mg/kg, ip), day 1; type: functional, organism-based; set-up: dose 30 mg/kg; in short: as §4
Mus musculus [42] = assay: The compound was evaluated for the median survival time (MST) in mice infected with cisplatin resistant L1210 Leukemia (dose 15 mg/kg, ip), day 1; type: functional, organism-based; set-up: dose 15 mg/kg; in short: as §4
Mus musculus [43] = assay: The compound was evaluated for the median survival time (MST) in mice infected with cisplatin resistant L1210 Leukemia (dose 20 mg/kg, ip), day 1; type: functional, organism-based; set-up: dose 20 mg/kg; in short: as §4

[Bis(aminomethyl)tetramethylenesilane]dichloropaltinum(II)
Log LC50 (Tumor Cell line [1]): > -4

[Bis(aminomethyl)dimethylsilane]dichloroplatinum (II)
GI50 (Tumor Cell line [2]): 20.4 µM
TGI (Tumor Cell line [3]): 83.2 µM
BWC (Mus musculus [4]): -2.7 g
BWC (Mus musculus [5]): -2.5 g
BWC (Mus musculus [6]): 0.1 g
BWC (Mus musculus [7]): -0.9 g
BWC (Mus musculus [8]): -0.2 g
BWC (Mus musculus [9]): -1.7 g
BWC (Mus musculus [10]): -1 g
BWC (Mus musculus [11]): -0.6 g
BWC (Mus musculus [12]): -0.2 g
BWC (Mus musculus [13]): -1.1 g
BWC (Mus musculus [14]): -2.9 g
BWC (Mus musculus [15]): -0.9 g
BWC (Mus musculus [16]): -0.4 g
BWC (Mus musculus [17]): -3.5 g
BWC (Mus musculus [18]): -4.3 g
BWC (Mus musculus [19]): -0.4 g
ILS (Mus musculus [20]): 109%
ILS (Mus musculus [21]): 83%
ILS (Mus musculus [22]): 88%
ILS (Mus musculus [23]): 138%
ILS (Mus musculus [24]): 248%
ILS (Mus musculus [25]): 31%
ILS (Mus musculus [26]): 152%
MST (Mus musculus [27]): 11.8 days
MST (Mus musculus [28]): 6.3 days
MST (Mus musculus [29]): 16.8 days
MST (Mus musculus [30]): 20.5 days
MST (Mus musculus [31]): 22.5 days
MST (Mus musculus [32]): 21.5 days
MST (Mus musculus [33]): 12.5 days
MST (Mus musculus [34]): 22.5 days and 10.5 days
MST (Mus musculus [35]): 18 days
MST (Mus musculus [36]): 15.5 days
MST (Mus musculus [37]): 16.3 days
MST (Mus musculus [38]): 21.5 days
MST (Mus musculus [39]): 30 days
MST (Mus musculus [40]): 11.7 days
MST (Mus musculus [41]): 14.8 days
MST (Mus musculus [42]): 18.3 days
MST (Mus musculus [43]): 13.8 days

[Bis(aminomethyl)pentamethylenesilane]dichloropaltinum(II)
GI50 (Tumor Cell line [2]): 11.7 µM
TGI (Tumor Cell line [3]): 67.6 µM

Source: ChEMBL document CHEMBL1128557, “Synthesis, antitumor activity, and chemical properties of silaplatin and related platinum (II) and platinum (IV) complexes derived from beta-silyl amines” (J Med Chem, 1995)
